Results: ChEMBL document CHEMBL2040727, “Substituted thiazoles VI. Synthesis and antitumor activity of new 2-acetamido- and 2 or 3-propanamido-thiazole analogs” (2012)

How the values were obtained:
Assay type in all cases: functional
[1] = test system: NCI-H322M; assay: Growth inhibition of human NCI-H322M cells at 10 uM after 48 hrs by coulter counter analysis; conditions: read-out: GI
Summary of the method: (§1)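 Single-dose NCI 60-line panel screen of test compounds. Cells grown in RPMI 1640 with 10% FBS. Compounds dissolved in DMSO, then diluted in phosphate buffer saline (final DMSO below 1%). Wells run in duplicate at 6 × 10⁴ cells/ml. Controls held PBS and DMSO at matching dilutions. Incubation 48 h at 37 °C under humidified 5% CO2. Cells diluted tenfold in saline and counted by Coulter counter. Percent growth inhibition taken from mean-graph of treated-cell growth.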

[2] = test system: MOLT-4; assay: Growth inhibition of human MOLT4 cells at 10 uM after 48 hrs by coulter counter analysis; conditions: MOLT-4, 48 h, read-out: GI; summary of the method: as §1
[3] = test system: SK-MEL-5; assay: Growth inhibition of human SK-MEL-5 cells at 10 uM after 48 hrs by coulter counter analysis; conditions: SK-MEL-5, 48 h, read-out: GI; summary of the method: as §1
[4] = test system: EKVX; assay: Growth inhibition of human EKVX cells at 10 uM after 48 hrs by coulter counter analysis; conditions: read-out: GI; summary of the method: as §1
[5] = test system: NCI-H522; assay: Growth inhibition of human NCI-H522 cells at 10 uM after 48 hrs by coulter counter analysis; conditions: NCI-H522, 48 h, read-out: GI; summary of the method: as §1
[6] = test system: LOX IMVI; assay: Growth inhibition of human LOXIMVI cells at 10 uM after 48 hrs by coulter counter analysis; conditions: read-out: GI; summary of the method: as §1
[7] = test system: HOP-62; assay: Growth inhibition of human HOP62 cells at 10 uM after 48 hrs by coulter counter analysis; conditions: HOP-62, 48 h, read-out: GI; summary of the method: as §1
[8] = Growth inhibition of human Hs 578T cells at 10 uM after 48 hrs by coulter counter analysis; conditions: read-out: GI; summary of the method: as §1
[9] = test system: MCF7; assay: Growth inhibition of human MCF7 cells at 10 uM after 48 hrs by coulter counter analysis; conditions: MCF7, 48 h, read-out: GI; summary of the method: as §1
[10] = test system: HCC 2998; assay: Growth inhibition of human HCC2998 cells at 10 uM after 48 hrs by coulter counter analysis; conditions: HCC 2998, 48 h, read-out: GI; summary of the method: as §1
[11] = test system: K562; assay: Growth inhibition of human K562 cells at 10 uM after 48 hrs by coulter counter analysis; conditions: K562, 48 h, read-out: GI; summary of the method: as §1
[12] = test system: SNB-75; assay: Growth inhibition of human SNB75 cells at 10 uM after 48 hrs by coulter counter analysis; conditions: SNB-75, 48 h, read-out: GI
Summary of the method: (§2)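 Single-dose screen in the NCI 60 cell line panel. Cells grown in RPMI 1640 with 10% FBS. Compounds dissolved in DMSO and diluted in phosphate buffered saline, final DMSO under 1%. Duplicate wells seeded from culture at 6 × 10⁴ cells/ml. Incubated 48 h at 37 °C, humidified, 5% CO2. Cells diluted tenfold in saline and Coulter-counted. Percent growth inhibition computed against PBS/DMSO controls.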

[13] = test system: MDA-MB-435; assay: Growth inhibition of human MDA-MB-435 cells at 10 uM after 48 hrs by coulter counter analysis; conditions: MDA-MB-435, 48 h, read-out: GI; summary of the method: as §1
[14] = test system: DU-145; assay: Growth inhibition of human DU145 cells at 10 uM after 48 hrs by coulter counter analysis; conditions: DU-145, 48 h, read-out: GI; summary of the method: as §1
[15] = test system: OVCAR-8; assay: Growth inhibition of human OVCAR8 cells at 10 uM after 48 hrs by coulter counter analysis; conditions: OVCAR-8, 48 h, read-out: GI; summary of the method: as §1
[16] = test system: OVCAR-5; assay: Growth inhibition of human OVCAR5 cells at 10 uM after 48 hrs by coulter counter analysis; conditions: OVCAR-5, 48 h, read-out: GI; summary of the method: as §1
[17] = test system: OVCAR-3; assay: Growth inhibition of human OVCAR3 cells at 10 uM after 48 hrs by coulter counter analysis; conditions: OVCAR-3, 48 h, read-out: GI; summary of the method: as §1
[18] = test system: T47D; assay: Growth inhibition of human T47D cells at 10 uM after 48 hrs by coulter counter analysis; conditions: read-out: GI; summary of the method: as §2
[19] = test system: SK-MEL-2; assay: Growth inhibition of human SK-MEL-2 cells at 10 uM after 48 hrs by coulter counter analysis; conditions: SK-MEL-2, 48 h, read-out: GI; summary of the method: as §1
[20] = test system: SF-268; assay: Growth inhibition of human SF268 cells at 10 uM after 48 hrs by coulter counter analysis; conditions: SF-268, 48 h, read-out: GI; summary of the method: as §1
[21] = test system: SW-620; assay: Growth inhibition of human SW620 cells at 10 uM after 48 hrs by coulter counter analysis; conditions: SW-620, 48 h, read-out: GI; summary of the method: as §2
[22] = test system: Malme-3M; assay: Growth inhibition of human MALME-3M cells at 10 uM after 48 hrs by coulter counter analysis; conditions: read-out: GI; summary of the method: as §1
[23] = test system: ACHN; assay: Growth inhibition of human ACHN cells at 10 uM after 48 hrs by coulter counter analysis; conditions: read-out: GI; summary of the method: as §1
[24] = test system: 786-0; assay: Growth inhibition of human 786-0 cells at 10 uM after 48 hrs by coulter counter analysis; conditions: 786-0, 48 h, read-out: GI; summary of the method: as §1
[25] = test system: IGROV-1; assay: Growth inhibition of human IGROV1 cells at 10 uM after 48 hrs by coulter counter analysis; conditions: IGROV-1, 48 h, read-out: GI; summary of the method: as §1
[26] = test system: SN12C; assay: Growth inhibition of human SN12C cells at 10 uM after 48 hrs by coulter counter analysis; conditions: read-out: GI; summary of the method: as §1
[27] = test system: NCI-H23; assay: Growth inhibition of human NCI-H23 cells at 10 uM after 48 hrs by coulter counter analysis; conditions: NCI-H23, 48 h, read-out: GI; summary of the method: as §1
[28] = test system: CCRF-CEM; assay: Growth inhibition of human CCRF-CEM cells at 10 uM after 48 hrs by coulter counter analysis; conditions: read-out: GI; summary of the method: as §1
[29] = test system: SNB-19; assay: Growth inhibition of human SNB19 cells at 10 uM after 48 hrs by coulter counter analysis; conditions: SNB-19, 48 h, read-out: GI; summary of the method: as §1
[30] = test system: UACC-62; assay: Growth inhibition of human UACC62 cells at 10 uM after 48 hrs by coulter counter analysis; conditions: UACC-62, 48 h, read-out: GI; summary of the method: as §2
[31] = test system: HT-29; assay: Growth inhibition of human HT-29 cells at 10 uM after 48 hrs by coulter counter analysis; conditions: HT-29, 48 h, read-out: GI; summary of the method: as §1
[32] = test system: SF-295; assay: Growth inhibition of human SF295 cells at 10 uM after 48 hrs by coulter counter analysis; conditions: SF-295, 48 h, read-out: GI; summary of the method: as §1
[33] = test system: A498; assay: Growth inhibition of human A498 cells at 10 uM after 48 hrs by coulter counter analysis; conditions: A498, 48 h, read-out: GI; summary of the method: as §1
[34] = test system: HOP-92; assay: Growth inhibition of human HOP92 cells at 10 uM after 48 hrs by coulter counter analysis; conditions: HOP-92, 48 h, read-out: GI; summary of the method: as §1
[35] = test system: A549; assay: Growth inhibition of human A549/ATCC cells at 10 uM after 48 hrs by coulter counter analysis; conditions: A549, 48 h, read-out: GI; summary of the method: as §1
[36] = test system: M14; assay: Growth inhibition of human M14 cells at 10 uM after 48 hrs by coulter counter analysis; conditions: M14, 48 h, read-out: GI; summary of the method: as §1
[37] = Growth inhibition of human NCI-ADR-RES cells at 10 uM after 48 hrs by coulter counter analysis; conditions: read-out: GI; summary of the method: as §1

| SMILES | inhibition of growth at 10 µM [1] | inhibition of growth at 10 µM [2] | inhibition of growth at 10 µM [3] | inhibition of growth at 10 µM [4] | inhibition of growth at 10 µM [5] | inhibition of growth at 10 µM [6] | inhibition of growth at 10 µM [7] | inhibition of growth at 10 µM [8] | inhibition of growth at 10 µM [9] | inhibition of growth at 10 µM [10] | inhibition of growth at 10 µM [11] | inhibition of growth at 10 µM [12] | inhibition of growth at 10 µM [13] | inhibition of growth at 10 µM [14] | inhibition of growth at 10 µM [15] | inhibition of growth at 10 µM [16] | inhibition of growth at 10 µM [17] | inhibition of growth at 10 µM [18] | inhibition of growth at 10 µM [19] | inhibition of growth at 10 µM [20] | other results |
| --- | --- | --- | --- | --- | --- | --- | --- | --- | --- | --- | --- | --- | --- | --- | --- | --- | --- | --- | --- | --- | --- |
| CCOC(=O)c1sc(NC(=O)CCN2CCN(C)CC2)nc1C | < 10% | < 10% | < 10% | 15.9% | 12.9% | 15.5% | < 10% | < 10% | 16.3% | < 10% | < 10% | < 10% | < 10% | < 10% | < 10% | < 10% | < 10% | < 10% | < 10% | < 10% | inhibition of growth at 10 µM [21]: < 10%; inhibition of growth at 10 µM [22]: < 10%; inhibition of growth at 10 µM [23]: < 10%; inhibition of growth at 10 µM [24]: < 10%; inhibition of growth at 10 µM [25]: < 10%; inhibition of growth at 10 µM [26]: < 10%; inhibition of growth at 10 µM [27]: < 10%; inhibition of growth at 10 µM [28]: 96.2%; inhibition of growth at 10 µM [29]: < 10%; inhibition of growth at 10 µM [30]: < 10%; inhibition of growth at 10 µM [31]: < 10%; inhibition of growth at 10 µM [32]: < 10%; inhibition of growth at 10 µM [33]: < 10%; inhibition of growth at 10 µM [34]: < 10%; inhibition of growth at 10 µM [35]: < 10%; inhibition of growth at 10 µM [36]: < 10%; inhibition of growth at 10 µM [37]: < 10% |
| CCOC(=O)c1sc(NC(=O)CCN2CCN(c3ccccc3)CC2)nc1C | < 10% | < 10% | < 10% | < 10% | < 10% | < 10% | < 10% | < 10% | < 10% | < 10% | < 10% | < 10% | < 10% | < 10% | < 10% | < 10% | < 10% | < 10% | < 10% | < 10% | inhibition of growth at 10 µM [21]: < 10%; inhibition of growth at 10 µM [22]: 12%; inhibition of growth at 10 µM [23]: < 10%; inhibition of growth at 10 µM [24]: < 10%; inhibition of growth at 10 µM [25]: < 10%; inhibition of growth at 10 µM [26]: < 10%; inhibition of growth at 10 µM [27]: < 10%; inhibition of growth at 10 µM [28]: < 10%; inhibition of growth at 10 µM [29]: < 10%; inhibition of growth at 10 µM [30]: < 10%; inhibition of growth at 10 µM [31]: < 10%; inhibition of growth at 10 µM [32]: < 10%; inhibition of growth at 10 µM [33]: 12.8%; inhibition of growth at 10 µM [34]: 17.5%; inhibition of growth at 10 µM [35]: < 10%; inhibition of growth at 10 µM [36]: < 10%; inhibition of growth at 10 µM [37]: < 10% |
